We go through 18 molecules from ChEMBL document CHEMBL1124837, “5-Hydroxytryptamine (5-HT3) receptor antagonists. 1. Indazole and indolizine-3-carboxylic acid derivatives” (J Med Chem, 1990).

This assay concerns the target Serotonin 3 (5-HT3) receptor (Rattus norvegicus) (UniProt P35563+Q9JJ16). The assay is described as follows: Inhibition of 5-HT evoked reflex bradycardia in rat. Format: functional, organism-based. The gist of the method:
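Anesthetized rats (260–290 g; urethane 1.25 g/kg ip) with blood pressure and heart rate recorded. A submaximal 5-HT dose (6 μg/kg iv) was given repeatedly and heart-rate changes were quantified. Test agents were given iv before 5-HT. ID50 is the dose cutting the 5-HT-evoked response to 50% of control.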

A value given as a limit tells only on which side of the number the result lay.

As to `CN1C2CCC1CC(NC(=O)c1cc(-c3ccccc3)c3ccccn13)C2` (stereo not drawn), the ID50 is 4.7 µg/kg.
`CN1C2CCCC1CC(NC(=O)c1[nH]nc3ccc(Cl)cc13)C2` (stereo not drawn) showed an ID50 of 12.4 µg/kg.
The molecule `CCc1cc(C(=O)NC2CC3CCC(C2)N3C)n2ccccc12` (stereo not drawn) showed an ID50 of 1 µg/kg.
`CN1C2CCCC1CC(NC(=O)c1[nH]nc3ccccc13)C2` (stereo not drawn) yielded an ID50 of 1.1 µg/kg.
`CN1C2CCC1CC(NC(=O)c1ccc3ccccn13)C2` (stereo not drawn): the ID50 was greater than 10 µg/kg.
`Cc1cc(C(=O)NC2CC3CCC(C2)N3C)n2ccccc12` (stereo not drawn) returned an ID50 of 1.6 µg/kg.
`CN1C2CCCC1CC(NC(=O)c1nn(C)c3ccccc13)C2` (stereo not drawn) showed an ID50 of 2 µg/kg.
The same measure for `CN1C2CCC1CC(NC(=O)c1n[nH]c3ccccc13)C2` (stereo not drawn): 1.2 µg/kg.
Consider `Cc1nccn1CC1CCc2c(c3ccccc3n2C)C1=O` (stereo not drawn), for which the ID50 was 3.6 µg/kg.
Molecule `CN1C2CCC1CC(OC(=O)c1[nH]nc3ccccc13)C2` (stereo not drawn) gave an ID50 of 5.3 µg/kg.
`CCc1nc(C(=O)NC2CC3CCC(C2)N3C)c2ccccn12` (stereo not drawn) registered an ID50 of 1 µg/kg.
For the molecule `CCc1nc(C(=O)NC2CC3CCCC(C2)N3C)c2ccccn12` (stereo not drawn), the ID50 stood at 0.5 µg/kg.
The same measure for `CN1[C@@H]2CC[C@H]1C[C@@H](OC(=O)c1c[nH]c3ccccc13)C2`: 1.4 µg/kg.
The figure for `CN1C2CCCC1CC(NC(=O)c1cn(C)c3ccccc13)C2` (stereo not drawn) is 6.8 µg/kg; for `CN1C2CCCC1CC(NC(=O)c1[nH]nc3ccc(F)cc13)C2` (stereo not drawn) it is 1 µg/kg; for `CCn1nc(C(=O)NC2CC3CCCC(C2)N3C)c2ccccc21` (stereo not drawn) it is 0.6 µg/kg.
Regarding `CN1C2CCC1CC(OC(=O)c1nn(C)c3ccccc13)C2` (stereo not drawn), the ID50 was 1.4 µg/kg.
Consider `CN1C2CCCC1CC(NC(=O)c1c3ccccc3nn1C)C2` (stereo not drawn), for which the ID50 is greater than 100 µg/kg.
